Results on seven compounds are retold here after ChEMBL document CHEMBL1131019, “Minimal-size, constrained corticotropin-releasing factor agonists with i-(i+3) Glu-Lys and Lys-Glu bridges” (1998).

Values joined by “and” are separate entries in the source; they are usually repeats but may differ in a detail not shown here. Identical values can stand only once. Square brackets hold non-standard residues; d marks the D form. Peptide text beside a SMILES is read from it. Nle = CCCC[C@H](N)C(=O)O

For test [1], the species on record is Rattus norvegicus. Kind of test: Agonist activity by measuring release of ACTH by rat pituitary cells in culture relative to ovine Corticotropin-Releasing factor (CRF). It is filed as functional, Pituitary gland cell. Summed up:
(§1)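 Male Sprague–Dawley rat anterior pituitary cells, collagenase-dissociated, plated at 0.16 × 10⁶ cells/well in 2% FBS medium. After 3 days, washed into 0.1% BSA medium, preincubated 1 h, washed again, then exposed to peptide for 3 h. Medium ACTH measured by radioimmunoassay.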

The species named for test [2] is Rattus norvegicus. Kind of test: In vitro for agonist activity by measuring release of ACTH by rat pituitary cells in culture relative to human Corticotropin-Releasing factor (CRF). It is filed as functional, Pituitary gland cell. The essentials:
as §1

Take `CCCC[C@H](NC(=O)[C@H](CCC(=O)O)NC(=O)[C@H](CC(C)C)NC(=O)[C@@H](NC(=O)[C@H](CCC(=O)O)NC(=O)[C@H](CCCN=C(N)N)NC(=O)[C@H](CC(C)C)NC(=O)[C@@H]1CCC(=O)NCCCC[C@H](NC(=O)[C@H](CC(C)C)NC(=O)[C@H](CC(=O)O)NC(=O)[C@H](CC(C)C)NC(=O)[C@H](CO)NC(=O)[C@@H](NC(=O)[C@@H]2CCCN2C(=O)[C@@H]2CCCN2C(C)=O)[C@@H](C)CC)C(=O)N[C@H](Cc2ccccc2)C(=O)N[C@@H](Cc2c[nH]cn2)C(=O)N1)C(C)C)C(=O)N[C@@H](C)C(=O)N[C@@H](CCCN=C(N)N)C(=O)N[C@@H](C)C(=O)N[C@@H](CCC(=O)O)C(=O)N[C@@H](CCC(N)=O)C(=O)N[C@@H](CC(C)C)C(=O)N[C@@H](C)C(=O)N[C@@H](CCC(N)=O)C(=O)N[C@@H](CCC(N)=O)C(=O)N[C@@H](C)C(=O)N[C@@H](Cc1c[nH]cn1)C(=O)N[C@@H](CO)C(=O)N[C@@H](CC(N)=O)C(=O)N[C@@H](CCCN=C(N)N)C(=O)N[C@@H](CCCCN)C(=O)N[C@@H](CC(C)C)C(=O)N[C@@H](CCCC)C(=O)N[C@@H](CCC(=O)O)C(=O)N[C@H](C(=O)N[C@H](C(N)=O)[C@@H](C)CC)[C@@H](C)CC`: in the test listed under Rattus norvegicus [1], the Potency is 0.0004.

With `CCCC[C@H](NC(=O)[C@H](CCCN=C(N)N)NC(=O)[C@H](CC(C)C)NC(=O)[C@H](CC(C)C)NC(=O)[C@H](CCC(=O)O)NC(=O)[C@H](CC(C)C)NC(=O)[C@H](CC(C)C)NC(=O)[C@H](CC(C)C)NC(=O)[C@H](CC(=O)O)NC(=O)[C@@H](NC(=O)[C@H](CO)NC(=O)[C@@H](NC(=O)[C@@H]1CCCN1C(=O)[C@@H]1CCCN1C(=O)CNC(=O)[C@H](CCC(=O)O)NC(=O)[C@@H]1CCCN1)[C@@H](C)CC)[C@@H](C)CC)C(=O)N[C@@H](CCCC)C(=O)N[C@H](C(=O)N[C@@H](CCC(=O)O)C(=O)N[C@H](C(=O)N[C@@H](CCC(=O)O)C(=O)N[C@@H](CCCCN)C(=O)N[C@@H](CCC(N)=O)C(=O)N[C@@H](CCC(=O)O)C(=O)N[C@@H](CCCCN)C(=O)N[C@@H](CCC(=O)O)C(=O)N[C@@H](CCCCN)C(=O)N1C(=O)[C@@H](C)NC(=O)[C@H](CCC(N)=O)NC(=O)[C@@H](N)CCC(=O)NCCCC[C@H]1C(=O)N[C@H](CC(N)=O)C(=O)N[C@H](CC(N)=O)C(=O)N[C@H](CCCN=C(N)N)C(=O)N[C@H](CC(C)C)C(=O)N[C@H](CC(C)C)C(=O)N[C@H](CC(C)C)C(=O)N[C@H](CC(=O)O)C(=O)N[C@@H](C(=O)N[C@@H](C(N)=O)[C@H](C)CC)[C@H](C)O)[C@@H](C)CC)[C@@H](C)CC`, the Potency in the test listed under Rattus norvegicus [1] is 5.73. Same read-out and setting: as for `CCCC[C@H](NC(=O)[C@H](CCC(=O)O)NC(=O)[C@H](CC(C)C)NC(=O)[C@@H](NC(=O)[C@H](CCC(=O)O)NC(=O)[C@H](CCCN=C(N)N)NC(=O)[C@H](CC(C)C)NC(=O)[C@@H]1CCCCNC(=O)CC[C@H](NC(=O)[C@H](CC(C)C)NC(=O)[C@H](CC(=O)O)NC(=O)[C@H](CC(C)C)NC(=O)[C@H](CO)NC(=O)[C@@H](NC(=O)[C@@H]2CCCN2C(=O)[C@@H]2CCCN2C(C)=O)[C@@H](C)CC)C(=O)N[C@H](Cc2ccccc2)C(=O)N[C@@H](Cc2c[nH]cn2)C(=O)N1)C(C)C)C(=O)N[C@@H](C)C(=O)N[C@@H](CCCN=C(N)N)C(=O)N[C@@H](C)C(=O)N[C@@H](CCC(=O)O)C(=O)N[C@@H](CCC(N)=O)C(=O)N[C@@H](CC(C)C)C(=O)N[C@@H](C)C(=O)N[C@@H](CCC(N)=O)C(=O)N[C@@H](CCC(N)=O)C(=O)N[C@@H](C)C(=O)N[C@@H](Cc1c[nH]cn1)C(=O)N[C@@H](CO)C(=O)N[C@@H](CC(N)=O)C(=O)N[C@@H](CCCN=C(N)N)C(=O)N[C@@H](CCCCN)C(=O)N[C@@H](CC(C)C)C(=O)N[C@@H](CCCC)C(=O)N[C@@H](CCC(=O)O)C(=O)N[C@H](C(=O)N[C@H](C(N)=O)[C@@H](C)CC)[C@@H](C)CC`, the figure is 1.4. On to `CCCC[C@H](NC(=O)[C@H](CCCN=C(N)N)NC(=O)[C@H](CC(C)C)NC(=O)[C@H](CC(C)C)NC(=O)[C@H](CCC(=O)O)NC(=O)[C@H](CC(C)C)NC(=O)[C@H](CC(C)C)NC(=O)[C@H](CC(C)C)NC(=O)[C@H](CC(=O)O)NC(=O)[C@@H](NC(=O)[C@H](CO)NC(=O)[C@@H](NC(=O)[C@@H]1CCCN1C(=O)[C@@H]1CCCN1C(=O)CNC(=O)[C@H](CCC(=O)O)NC(=O)[C@@H]1CCCN1)[C@@H](C)CC)[C@@H](C)CC)C(=O)N[C@@H](CCCC)C(=O)N[C@H](C(=O)N[C@@H](CCC(=O)O)C(=O)N[C@H](C(=O)N[C@@H](CCC(=O)O)C(=O)N[C@@H](CCCCN)C(=O)N[C@@H](CCC(N)=O)C(=O)N[C@@H](CCC(=O)O)C(=O)N[C@@H](CCCCN)C(=O)N[C@@H](CCC(=O)O)C(=O)N[C@@H](CCCCN)C(=O)N[C@H](CCC(=O)O)C(=O)N[C@H](CCC(N)=O)C(=O)N[C@H](C)C(=O)N[C@H](CCCCN)C(=O)N[C@H](CC(N)=O)C(=O)N[C@H](CC(N)=O)C(=O)N[C@H](CCCN=C(N)N)C(=O)N[C@H](CC(C)C)C(=O)N[C@H](CC(C)C)C(=O)N[C@H](CC(C)C)C(=O)N[C@H](CC(=O)O)C(=O)N[C@@H](C(=O)N[C@@H](C(N)=O)[C@H](C)CC)[C@H](C)O)[C@@H](C)CC)[C@@H](C)CC`, for which, in the test listed under Rattus norvegicus [2], the Potency is 0.53 and 0.54. Still for that read-out and setting: as for `CCCC[C@H](NC(=O)[C@H](CCC(=O)O)NC(=O)[C@H](CC(C)C)NC(=O)[C@H](CCCC)NC(=O)[C@H](CCC(=O)O)NC(=O)[C@H](CCCN=C(N)N)NC(=O)[C@H](CC(C)C)NC(=O)[C@H](CC(C)C)NC(=O)[C@H](Cc1c[nH]cn1)NC(=O)[C@H](Cc1ccccc1)NC(=O)[C@@H](NC(=O)[C@H](CC(C)C)NC(=O)[C@H](CC(=O)O)NC(=O)[C@H](CC(C)C)NC(C)=O)[C@@H](C)O)C(=O)N[C@@H](C)C(=O)N[C@@H](CCCCN)C(=O)N[C@@H](C)C(=O)N[C@@H](CCC(=O)O)C(=O)N[C@@H](CCC(N)=O)C(=O)N[C@@H](CCC(=O)O)C(=O)N[C@@H](C)C(=O)N[C@@H](CCC(=O)O)C(=O)N[C@@H](CCC(N)=O)C(=O)N[C@@H](C)C(=O)N[C@@H](C)C(=O)N[C@@H](CC(C)C)C(=O)N[C@@H](CC(N)=O)C(=O)N[C@@H](CCCN=C(N)N)C(=O)N[C@@H](CC(C)C)C(=O)N[C@@H](CC(C)C)C(=O)N[C@@H](CC(C)C)C(=O)N[C@@H](CCC(=O)O)C(=O)N[C@@H](CCC(=O)O)C(=O)N[C@@H](C)C(N)=O` (Ac-LDLTFHLLRE[Nle]LE[Nle]AKAEQEAEQAALNRLLLEEA-NH2), the figure is 0.004; as for `CC[C@H](C)[C@H](NC(=O)[C@H](CO)NC(=O)[C@H](CC(C)C)NC(=O)[C@H](CO)NC(=O)[C@H]1CCCN1C(=O)[C@H](CC(N)=O)NC(=O)[C@@H](N)CC(=O)O)C(=O)N[C@@H](CC(=O)O)C(=O)N[C@@H](CC(C)C)C(=O)N[C@H](C(=O)N[C@@H](Cc1ccccc1)C(=O)N[C@@H](Cc1c[nH]cn1)C(=O)N[C@@H](CC(C)C)C(=O)N[C@@H](CC(C)C)C(=O)N[C@@H](CCCN=C(N)N)C(=O)N[C@H](C(=O)N[C@@H](CC(C)C)C(=O)N[C@@H](CC(C)C)C(=O)N[C@@H](CCC(=O)O)C(=O)N[C@@H](CC(C)C)C(=O)N[C@@H](C)C(=O)N[C@@H](CCCN=C(N)N)C(=O)N[C@H](C(=O)N[C@@H](CCC(N)=O)C(=O)N[C@@H](CO)C(=O)N[C@@H](CCC(N)=O)C(=O)N[C@@H](CCCN=C(N)N)C(=O)N[C@@H](CCC(=O)O)C(=O)N[C@@H](CCCN=C(N)N)C(=O)N[C@@H](C)C(=O)N[C@@H](CCC(=O)O)C(=O)N[C@@H](CCC(N)=O)C(=O)N[C@@H](CC(N)=O)C(=O)N[C@@H](CCCN=C(N)N)C(=O)N[C@H](C(=O)N[C@H](C(=O)N[C@@H](Cc1ccccc1)C(=O)N[C@@H](CC(=O)O)C(=O)N[C@@H](CO)C(=O)N[C@H](C(N)=O)C(C)C)[C@@H](C)CC)[C@@H](C)CC)[C@@H](C)O)[C@@H](C)O)[C@@H](C)O` (stereo in doubt; 36), 3.1. The same measure, in the same setting: for `CC[C@H](C)[C@H](NC(=O)[C@H](CO)NC(=O)[C@H](CC(C)C)NC(=O)[C@H](CO)NC(=O)[C@H]1CCCN1C(=O)[C@H](CC(N)=O)NC(=O)[C@@H](N)CC(=O)O)C(=O)N[C@@H](CC(=O)O)C(=O)N[C@@H](CC(C)C)C(=O)N[C@H](C(=O)N[C@@H](Cc1ccccc1)C(=O)N[C@@H](Cc1c[nH]cn1)C(=O)N[C@@H](CC(C)C)C(=O)N[C@@H](CC(C)C)C(=O)N[C@@H](CCCN=C(N)N)C(=O)N[C@H](C(=O)N[C@@H](CC(C)C)C(=O)N[C@@H](CC(C)C)C(=O)N[C@@H](CCC(=O)O)C(=O)N[C@@H](CC(C)C)C(=O)N[C@@H](C)C(=O)N[C@@H](CCCN=C(N)N)C(=O)N[C@H](C(=O)N[C@@H](CCC(N)=O)C(=O)N[C@@H](CO)C(=O)N[C@@H](CCC(N)=O)C(=O)N[C@@H](CCCN=C(N)N)C(=O)N[C@@H](CCC(=O)O)C(=O)N[C@@H](CCCN=C(N)N)C(=O)N[C@@H](C)C(=O)N[C@@H](CCC(=O)O)C(=O)N[C@@H](CCC(N)=O)C(=O)N[C@@H](CC(N)=O)C(=O)N[C@@H](CCCN=C(N)N)C(=O)N[C@H](C(=O)N[C@H](C(=O)N[C@@H](Cc1ccccc1)C(=O)N[C@@H](CC(=O)O)C(=O)N[C@@H](CO)C(=O)N[C@H](C(N)=O)C(C)C)[C@@H](C)CC)[C@@H](C)CC)[C@@H](C)O)[C@@H](C)O)[C@@H](C)O` (stereo in doubt; 37) the value was 2.9.
